UPR XBP1 act: activators of adaptive arm of unfolded protein response (XBP1) | CHO-XBP1 luciferase reporter, IRE1-XBP1 UPR activation, luminescence; percent of tunicamycin response, DMSO as zero | activation, % at 20 µM | 0.33% of 330,000 active | AID 463104;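 active means versus positive control, 20 µM dose yields 30% or more activation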
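Assay system: CHO-XBP1 luciferase reporter cells; Schedule: 6 h treatment, 37 °C; Detection: glow luminescence from Steady-Glo reagent; Benchmarks: high control tunicamycin 10 µg/mL final, low control DMSO vehicle only.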
CHOP UPR activ: activators of apoptotic arm of unfolded protein response (CHOP) | CHO-CHOP luciferase reporter, UPR activation, luminescence; percent of tunicamycin response over DMSO baseline | activation, % at 10 µM | 0.34% of 330,000 active;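 active means at 10 µM dose, activation of 40% or more, normalized to positive control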
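Test system: CHO-CHOP cells, stable luciferase reporter of PERK-eIF2a-CHOP signalling | Quantity: 500 CHO-CHOP cells per well | Buffer or medium: F12 plus 10% serum | Compound dosing: 10 µM single point, 0.5% DMSO | Schedule: 6 h compound treatment, 37 °C | Signal: Luciferase luminescence | Control set: Tunicamycin high control, DMSO low control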
CHOP inhibitor: CHOP inhibition in unfolded protein response; CHO-K1 CHOP-promoter luciferase, tunicamycin-induced, 15-18 h; inhibition, % at 10 µM; 3.8% of 220,000 active; AID 2732;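 active means compounds that reduced the stress-induced luciferase reporter signal by more than about 70% of percent inhibition, limit read from the data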
GAA850 FXN act: increases GAA850 frataxin promoter reporter activity | HEK293 lucGAA850 FXN promoter luciferase reporter, 24 h; percent of 10 µM SAHA response | activation, % at 6 µM | 0.56% of 360,000 active;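 active means activation above the average of all compounds screened plus 3 SD, cutoff fixed separately per campaign, cut at about 7.5% in these data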
UPR CHOP confirm: confirmation of apoptotic unfolded protein response (CHOP) activators; shares compounds with CHOP UPR activ; 64% of 1,000 active; CHO-CHOP cells, CHOP-luciferase reporter luminescence; percent of tunicamycin response, DMSO as zero; activation, % at 10 µM; in the data active means activation above about 33%
Numbers stand for hits; - = inactive; . = not tested or not shown. Shown is part of a subset that was picked to be rich in hits.

SMILES | UPR XBP1 act | CHOP UPR activ | CHOP inhibitor | GAA850 FXN act | UPR CHOP confirm
O=C(Nc1ccc2oc(-c3ccncc3)nc2c1)c1ccc([N+](=O)[O-])o1 | - | 162 | . | - | 46
COCCN1Cc2cccc(C(=O)Nc3ccc(-c4nc5ccccc5[nH]4)cc3)c2C1=O | - | - | - | - | .
Cc1ccc(C(=O)/C=C/c2ccc(-c3ccc(C)cc3)o2)cc1 | - | 94 | - | - | -
C=CCn1c(=NC(=O)c2cc(Cl)sc2Cl)sc2cc(S(N)(=O)=O)ccc21 | - | - | - | - | .
Cc1cccc(-c2cnc(C(O)Cc3ccccc3)[nH]2)c1 (configuration not stated) | . | . | . | - | .
COc1ccc(Cc2noc(-c3ccc([N+](=O)[O-])cc3)n2)cc1OC | - | - | - | - | .
Cc1ccc(S/C=C\C(=O)c2ccccc2)cc1 | - | 69 | - | - | 56
CC(C)(C)N1CSC(=S)N(Cc2ccccc2)C1 | - | 86 | - | - | 82
C[C@@H]1CCCCO[C@H](CN(C)C(=O)Nc2ccc3c(c2)OCO3)[C@H](C)CN([C@@H](C)CO)C(=O)c2cc(NS(=O)(=O)c3ccc(Cl)cc3)ccc2O1 | . | . | . | - | .
CCCS(=O)(=O)c1c(S(=O)(=O)CCC)c2c(N)cccn2c1C(=O)c1ccc(OC)cc1 | - | 55 | - | - | -
NC(=O)c1cccc(NC(=O)CCCCC(=O)Nc2cccc(C(N)=O)c2)c1 | - | 41 | . | - | -
COc1cc(OC)cc(C(=O)NC(=S)Nc2cc3oc4ccccc4c3cc2OC)c1 | - | 101 | - | - | 74
COCCc1ccc(OC2(C)CCN(Cc3ccc(OC)c4ccccc34)C2)cc1 (configuration not stated) | . | . | . | - | .
NS(=O)(=O)c1ccc(CCNc2nn3c(-c4cccc(OC(F)(F)F)c4)cnc3s2)cc1 | . | . | . | - | .
O=C1NC(=Nc2ccc(O)cc2)S/C1=C/c1ccco1 | - | - | - | - | .
CCOC(=O)CNC(=O)N1C[C@H]2CON(C)[C@H]2C[C@H]1c1ccccc1Br | . | . | . | - | .
Cn1c(-c2ccccc2)cc(=O)c2ccccc21 | - | - | - | - | .
CCc1nc2ccc(C(=O)Nc3cccc(OCC(=O)N(C)C)c3)cn2c1N(C=O)Cc1ccc(OC)cc1 | . | . | . | - | .
O/N=C/c1ccccc1OCc1ccccc1Cl | - | - | - | - | .
C=C1C(=O)C=C[C@]2(C)C[C@@H]3OC(=O)[C@](C)(O)[C@H]3C[C@@H]12 | - | 59 | - | - | 56
COc1ccc(C(=O)Cn2c(C(=O)/C=C/c3ccccc3)nc3ccccc32)cc1 | - | 314 | - | - | 348
S=C(Nc1ccccc1)c1ccccn1 | - | 117 | - | - | 149
Cc1ccc(C(=O)C2C(=O)C3CCC2C3)cc1 (configuration not stated) | . | . | . | - | .
O=C(O)C1=CCC=CC1C(=O)O (configuration not stated) | . | . | . | - | .
COC(=O)C(=Cc1ccc(OCc2ccc([N+](=O)[O-])cc2)c(OC)c1)C(=O)OC | - | 334 | - | - | 106
SMILES | UPR XBP1 act | CHOP UPR activ | CHOP inhibitor | GAA850 FXN act | UPR CHOP confirm
C=CCn1c(SCC(=O)c2ccc(O)c(O)c2)nnc1-c1cccc(Cl)c1 | - | 64 | . | - | -
COc1cccc(C(O)c2ncc(-c3cccc4ccccc34)[nH]2)c1 (configuration not stated) | . | . | . | - | .
CCCS(=O)(=O)NC(=O)C1(C)CCCN(C(=O)c2ccc(C(=O)OC)cc2)C1 (configuration not stated) | . | . | . | - | .
O=C(c1cn(-c2ccccc2)nc1-c1ccncc1)n1nnc2ccccc21 | - | 99 | . | - | -
C=CCNC(=O)CSc1nnc(-c2cccc(S(=O)(=O)N3CCOCC3)c2)o1 | . | . | . | - | .
COC(=O)c1ccc(NC(=O)c2nc(S(=O)(=O)Cc3cccc(C)c3)ncc2Cl)cc1 | - | 95 | . | - | -
Cc1nn(CC2CC2)c(=O)n1-c1ccccc1 | - | 48 | - | - | -
O=C(Nc1ncc(Cc2cccc(Cl)c2Cl)s1)C1CCCO1 (configuration not stated) | - | - | - | - | .
O=C1c2cc(F)ccc2-n2c1nc1ccccc1c2=O | - | 77 | . | - | -
Oc1c(CN2CCCCC2)cc(Br)c2cccnc12 | - | 88 | . | - | 125
COc1ccc(OC2(C)CCN(Cc3ccccc3OC(F)F)C2)cc1 (configuration not stated) | . | . | . | - | .
c1ccc(CSC2=NNC(c3ccccn3)S2)cc1 (configuration not stated) | - | 240 | - | - | 313
C/C(=N\NC(=O)c1ccc(Cl)cc1)c1ccccn1 | - | 407 | . | - | 403
CC(=O)c1cccc(NC(=O)CSc2ncc(C(=O)Nc3ccccc3)c(=O)n2C)c1 | - | 299 | . | - | 460
COc1ccc2c(c1)c(/C=N/Nc1nc3ccccc3[nH]1)c(C)n2C | - | 287 | - | - | -
COc1ccc(-n2nc3c(c2NC(=O)CCl)CSC3)cc1 | - | 49 | . | - | -
O=C(CN1CCN(S(=O)(=O)c2ccc(Br)cc2)CC1)c1ccc(O)c(O)c1 | - | 61 | . | - | -
COc1cccc(C(=O)c2ccccc2NC(C)=O)c1 | . | . | . | - | .
Cc1cccc(C(=O)OCc2cc(=O)oc3c(C)c(C)ccc23)c1O | 34 | 43 | . | - | -
CCOC(=O)/C(=C\c1cccc(O)c1)c1nc2sc(C)c(C)c2c(=O)[nH]1 | - | 47 | - | - | 163
O=C(Nc1ccc(-c2nc3ncccc3o2)cc1)c1ccc([N+](=O)[O-])o1 | - | 313 | . | - | 135
CC(C)N1CSC(=S)N(Cc2ccccc2)C1 | - | 75 | - | - | 94
Cc1ccc(C)c(N2CCN(C(=O)c3ccc(CS(=O)(=O)c4ccccc4C)o3)CC2)c1 | - | - | . | - | .
CC(C)c1ccc2c(c1)CC[C@H]1[C@](C)(CN)CCC[C@]21C | . | . | . | - | .
CN(C)CCCNC(=O)c1ccc(-c2cc3nc(NCc4cccnc4)n(C)c(=O)c3s2)cc1 | . | . | . | - | .
SMILES | UPR XBP1 act | CHOP UPR activ | CHOP inhibitor | GAA850 FXN act | UPR CHOP confirm
C/C(=N\NC(=O)COc1ccccc1-c1ccccc1)c1ccccn1 | - | 105 | - | - | 205
CC(=O)N(C)Cc1ccc(C(=O)CCl)cc1 | - | 94 | 105 | - | -
CCSC1(SCC)N=C(N)C2(C#N)C(c3ccc(OC)c(OC)c3OC)C12C#N (configuration not stated) | - | 214 | - | - | 307
Cn1c(SCC(=O)NCC2CCCO2)ncc(C(=O)Nc2ccc(Cl)cc2)c1=O (configuration not stated) | - | 158 | . | - | 138
Cc1ccccc1S(=O)(=O)NC1OC(=O)C(Cl)=C1Cl (configuration not stated) | - | 47 | - | - | 40
Cn1c(=O)cc(OCCCC(=O)NCc2ccccn2)c2ccccc21 | - | - | - | - | .
COc1ccc(NC(=O)c2sc3nc(N4CCOCC4)c4c(c3c2N)CC(C)(C)OC4)cc1 | - | - | . | - | .

Bioassay records as filed in PubChem.
